Data set [1] deals with T1, Lanosterol 14-alpha demethylase (Candida albicans (strain SC5314 / ATCC MYA-2876) (Yeast), UniProt P10613). Briefly: Inhibition of Candida albicans CYP51 assessed as reduction in [3-3H]lanosterol 14alpha-demethylation at 0.75 uM preincubated for 60 secs followed by NADPH addition measured after 60 mins by RP-HPLC analysis relative to control. The conditions noted are these: 1 h. An outline of the steps: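 C. albicans CYP51 expressed in E. coli and purified, 0.5 μM, with 1.0 μM rat NADPH-P450 reductase, dilauroylphosphatidylcholine and isocitrate dehydrogenase/isocitrate regeneration in 50 mM potassium phosphate pH 7.2, 10% glycerol, 0.1% Triton X-100. Substrate 25 μM final; inhibitor:enzyme:substrate 1.5:1:50. 37 °C, started with 100 μM NADPH. Sterols extracted with EtOAc, radio-HPLC. Triplicate, mean ± SD.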

The target in data set [2] is Lanosterol 14-alpha demethylase (Aspergillus) (UniProt B8NUK6+Q9P8R0+G4WW85). Put plainly: Inhibition of Aspergillus fumigatus CYP51 assessed as reduction in [3-3H]eburicol 14alpha-demethylation at 0.75 uM preincubated for 60 secs followed by NADPH addition measured after 60 mins by RP-HPLC analysis relative to control. The method, boiled down:
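E. coli-expressed, purified CYP51 (0.5 μM) with rat NADPH-P450 reductase (1.0 μM), 100 μM dilauroylphosphatidylcholine, isocitrate dehydrogenase/isocitrate NADPH regeneration, in 50 mM K phosphate pH 7.2 with 10% glycerol and 0.1% Triton X-100. [3-3H]eburicol 25 μM final, inhibitor 0.75 μM final (1.5:1:50 inhibitor:enzyme:substrate), 37 °C. Started with 100 μM NADPH, 60 min, EtOAc extraction, radio-HPLC. Percent inhibition, triplicate, mean ± SD.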

A short description of data set [3]: Lipophilicity, log P of the compound. It counts as physicochemical. The conditions noted are these: octanol/water.
For data set [4], the target named is T2, Lanosterol 14-alpha demethylase (Aspergillus, UniProt B8NUK6+G4WW85+Q9P8R0).
T2 sequence (B8NUK6 whole entry): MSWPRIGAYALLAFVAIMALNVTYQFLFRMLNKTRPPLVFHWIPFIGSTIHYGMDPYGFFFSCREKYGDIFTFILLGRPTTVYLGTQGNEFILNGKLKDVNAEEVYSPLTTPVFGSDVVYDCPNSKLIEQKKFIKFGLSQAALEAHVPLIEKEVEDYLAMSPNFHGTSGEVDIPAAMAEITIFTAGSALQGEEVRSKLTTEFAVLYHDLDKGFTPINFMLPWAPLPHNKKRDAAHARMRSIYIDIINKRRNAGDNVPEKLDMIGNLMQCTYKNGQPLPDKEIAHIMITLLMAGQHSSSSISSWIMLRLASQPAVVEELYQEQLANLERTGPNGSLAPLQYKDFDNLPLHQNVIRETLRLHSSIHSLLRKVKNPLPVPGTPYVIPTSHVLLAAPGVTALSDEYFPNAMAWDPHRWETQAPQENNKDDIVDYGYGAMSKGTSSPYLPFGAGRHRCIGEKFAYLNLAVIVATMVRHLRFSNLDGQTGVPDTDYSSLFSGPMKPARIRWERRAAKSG
T2 sequence (Q9P8R0 whole entry): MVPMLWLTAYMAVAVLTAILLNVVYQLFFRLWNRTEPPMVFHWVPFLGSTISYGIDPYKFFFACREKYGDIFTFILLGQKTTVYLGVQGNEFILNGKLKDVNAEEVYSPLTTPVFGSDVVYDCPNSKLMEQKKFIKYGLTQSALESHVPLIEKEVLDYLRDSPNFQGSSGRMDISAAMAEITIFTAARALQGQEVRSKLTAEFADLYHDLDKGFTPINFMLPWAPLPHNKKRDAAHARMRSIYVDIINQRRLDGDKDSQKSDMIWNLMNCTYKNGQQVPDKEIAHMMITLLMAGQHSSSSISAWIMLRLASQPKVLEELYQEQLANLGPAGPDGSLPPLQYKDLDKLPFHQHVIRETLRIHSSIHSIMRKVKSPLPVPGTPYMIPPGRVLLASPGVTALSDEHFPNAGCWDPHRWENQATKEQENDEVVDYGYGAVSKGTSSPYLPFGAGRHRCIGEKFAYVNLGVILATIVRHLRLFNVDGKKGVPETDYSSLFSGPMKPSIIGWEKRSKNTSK
T2 sequence (G4WW85 whole entry): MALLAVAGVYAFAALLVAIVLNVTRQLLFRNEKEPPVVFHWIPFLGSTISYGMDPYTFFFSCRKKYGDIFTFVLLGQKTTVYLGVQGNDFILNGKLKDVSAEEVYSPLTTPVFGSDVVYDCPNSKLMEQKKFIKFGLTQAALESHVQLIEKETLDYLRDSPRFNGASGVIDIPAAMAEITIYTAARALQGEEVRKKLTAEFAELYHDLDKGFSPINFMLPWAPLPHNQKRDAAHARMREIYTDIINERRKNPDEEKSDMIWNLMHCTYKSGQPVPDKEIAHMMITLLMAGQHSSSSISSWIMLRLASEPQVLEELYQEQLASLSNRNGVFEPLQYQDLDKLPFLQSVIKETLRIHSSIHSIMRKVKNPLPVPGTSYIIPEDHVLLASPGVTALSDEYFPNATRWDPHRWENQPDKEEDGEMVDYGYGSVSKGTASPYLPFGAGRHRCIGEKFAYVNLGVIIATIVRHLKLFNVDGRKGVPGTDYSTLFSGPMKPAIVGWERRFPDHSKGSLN
Put plainly: Binding affinity to Aspergillus fumigatus CYP51 by spectral titration method. To be noted: read-out: Kd(app). The method, boiled down:
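Purified CYP51 at 0.5 μM in 5 cm path cuvettes, titrated from 0.2 mM DMSO stocks over 0.1–0.8 μM ligand. Type II red shift of the Soret band (417 to 424 nm) followed as ΔA (Amax−Amin) in difference spectra. Kd obtained by fitting to the quadratic tight-binding equation using total ligand and enzyme concentrations.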

The nature of data set [5]: Half life in human liver microsomes at 1 uM preincubated for 5 mins followed by NADPH addition measured up to 45 mins by LC-MS/MS analysis. The conditions noted are these: 0.75 h. The format is ADME, microsome. The method, boiled down:
(§1)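 Pooled liver microsomes (0.5 mg/mL; male CD-1 mouse, male Sprague Dawley rat, or mixed-gender human) with 1 μM compound in 100 mM potassium phosphate pH 7.4, 3 mM MgCl2, 37 °C with shaking. 5 min preincubation, then 1 mM NADPH. Aliquots at 0, 3, 7, 15, 25, 45 min quenched in cold CH3CN with carbamazepine internal standard, then LC/MS/MS. Triplicate; T1/2 = ln2/k from the slope of ln % remaining versus time.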
On the technique in general: Liver microsomes are vesicles of endoplasmic reticulum, rich in cytochrome P450 enzymes.

Data set [6] in a line: Half life in Sprague-Dawley rat liver microsomes at 1 uM preincubated for 5 mins followed by NADPH addition measured up to 45 mins by LC-MS/MS analysis. The format is ADME, microsome. To be noted: 0.75 h. The method, boiled down: as §1
Data set [7] is described as follows: Half life in CD-1 mouse liver microsomes at 1 uM preincubated for 5 mins followed by NADPH addition measured up to 45 mins by LC-MS/MS analysis. The format is ADME, microsome. To be noted: 0.75 h. The method, boiled down:
as §1

Data set [8] deals with Aspergillus fumigatus. Briefly: Antifungal activity against Aspergillus fumigatus 1022 after 48 hrs by CLSI M38-A2 protocol based assay. It counts as functional. The conditions noted are these: Aspergillus fumigatus, 1022, 48 h; read-out: MIC100.
The subject of data set [9] is Aspergillus fumigatus. Briefly: Antifungal activity against Aspergillus fumigatus 32820 after 48 hrs by CLSI M38-A2 protocol based assay. The format is functional. To be noted: Aspergillus fumigatus, 32820, 48 h; read-out: MIC100.
Data set [10] can be described thus: in vitro. The conditions noted are these: human, liver microsomes.
Data set [11] is described as follows: in vitro. To be noted: human, liver microsomes. The source holds these as a separate data set.
The nature of data set [12]: in vitro. The conditions noted are these: Sprague-Dawley, rat, liver microsomes.
Data set [13] is described as follows: in vitro. The conditions noted are these: Sprague-Dawley, rat, liver microsomes. The source holds these as a separate data set.
Data set [14] is described as follows: in vitro. To be noted: CD-1, mouse, liver microsomes.
Data set [15] is described as follows: in vitro. The conditions noted are these: CD-1, mouse, liver microsomes. This is another data set of the same source.
The subject of data set [16] is Aspergillus fumigatus. Briefly: Antifungal activity against Aspergillus fumigatus after 48 hrs.
In data set [17] the target is T1, Lanosterol 14-alpha demethylase. Put plainly: Binding affinity to Candida albicans CYP51 by spectral titration method. The conditions noted are these: read-out: Kd(app). The method, boiled down:
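Purified CYP51 at 0.5 μM in 5 cm path cuvettes, titrated from 0.2 mM DMSO stocks over 0.1–0.8 μM ligand. Kd obtained by fitting to the quadratic tight-binding equation using total ligand and enzyme concentrations.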

Data set [18] shares this target. Put plainly: Potency index, ratio of VNI Kd(app) to compound Kd(app) for Candida albicans CYP51.

Data on two molecules can be found in ChEMBL document CHEMBL4118269 (J Med Chem, 2018).

Structures are written as SMILES. ≈ marks a conversion by molar mass, not a printed value.

T1 sequence (P10613 whole entry): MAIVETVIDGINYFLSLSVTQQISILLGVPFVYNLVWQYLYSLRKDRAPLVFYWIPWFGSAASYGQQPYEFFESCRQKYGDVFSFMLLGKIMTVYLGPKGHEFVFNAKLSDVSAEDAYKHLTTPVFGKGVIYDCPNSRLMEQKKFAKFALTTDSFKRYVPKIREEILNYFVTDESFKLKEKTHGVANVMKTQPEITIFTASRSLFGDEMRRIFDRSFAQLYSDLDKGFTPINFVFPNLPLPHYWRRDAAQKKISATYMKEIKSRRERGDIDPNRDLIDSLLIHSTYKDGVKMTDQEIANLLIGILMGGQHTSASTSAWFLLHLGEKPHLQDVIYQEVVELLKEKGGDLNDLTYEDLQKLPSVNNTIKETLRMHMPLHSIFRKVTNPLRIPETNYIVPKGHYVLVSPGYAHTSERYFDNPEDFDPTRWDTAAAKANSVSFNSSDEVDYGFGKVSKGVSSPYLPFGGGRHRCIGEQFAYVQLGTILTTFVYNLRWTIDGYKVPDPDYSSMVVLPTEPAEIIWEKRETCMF

On to `O=C(N[C@@H](Cn1ccnc1)c1ccc(Cl)cc1Cl)c1ccc(-c2nnc(-c3ccccc3)o2)cc1`, for which the inhibition at 0.75 µM in [1] was determined as 20%. For the same molecule, the inhibition in data set [2] stood at 24%. In [3], this molecule had a logP of 4.57. Besides, in [4], the Kd turned out to be 0.203 µM. Also, the t1/2 in [5] is 2.5 h; in [6], 1.77 h; in [7], 1.03 h. Further, the MIC amounted to 0.48 µg/mL (≈ 0.952 µM) with Aspergillus fumigatus [8], 0.08 µg/mL (≈ 0.159 µM) in the data set on Aspergillus fumigatus [9] and 0.5 µg/mL (≈ 0.991 µM) in the data set with Aspergillus fumigatus [16]. The CLint scaled at 0.75 h, 1 µM in “in vitro [10]” came to 8.31 mL/min/kg; in the data set “in vitro [12]”, 26.4 mL/min/kg; in “in vitro [14]”, 87 mL/min/kg. In addition, the figures for the CLhep predicted at 0.75 h, 1 µM in “in vitro [11]”, in the data set “in vitro [13]” and in the data set “in vitro [15]” were 5.95 mL/min/kg, 19.2 mL/min/kg and 44 mL/min/kg, respectively.

Turning to `CC[C@@H]([C@H](C)O)n1ncn(-c2ccc(N3CCN(c4ccc(OC[C@@H]5CO[C@@](Cn6cncn6)(c6ccc(F)cc6F)C5)cc4)CC3)cc2)c1=O` [POSACONAZOLE], the inhibition at 0.75 µM in [1] stood at 98%. Also, in data set [2], the inhibition was 93%. Also, the values for the Kd in [17] and in [4] were 0.081 µM and 0.131 µM, respectively. Also, in data set [18], the Ratio is 3.5.

Usually inhibition stands for the drop in the measured response relative to a control, in per cent. Broadly, the logP is the decadic logarithm of the partition coefficient of the neutral form, usually between octanol and water. A low value points to a more hydrophilic compound. By CLint scaled is commonly meant the capacity of the preparation to metabolise the compound, expressed as a volume cleared per time.
